Measured values taken from the EternaBench riboswitch data.

Tested on: MS2 coat protein
Experiment: apparent Kd, MS2 coat protein; higher = weaker binding; RNA-MaP array; FMN 200 µM where present
Method in brief: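 Stalled E. coli RNA polymerase transcribed the designs on Illumina sequencing-chip clusters. SNAP-549-labelled MS2 coat protein was titrated from 0.7 or 1.5 nM, doubling to 3 µM, without and then with constant ligand, in 100 mM Tris-HCl pH 7.5, 80 mM KCl, 4 mM MgCl2, BSA, DTT, yeast tRNA and Tween-20. Per-cluster binding curves were fitted to green signal normalised to red-channel RNA signal and control-cluster median Fmax. The apparent Kd is the median of the filtered fits.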

[1] = designed as: ON switch for flavin mononucleotide, no ligand
[2] = ligand present: flavin mononucleotide, designed as: ON switch for flavin mononucleotide
[3] = designed as: OFF switch for flavin mononucleotide, no ligand
[4] = ligand present: flavin mononucleotide, designed as: OFF switch for flavin mononucleotide

Sequence	apparent Kd [1]	apparent Kd [2]	apparent Kd [3]	apparent Kd [4]
UUGCUCGUGUGAGGAUAUGCCGCCGUUUCGGCUGCAGAAGGUACUAUAAUACAUGAGGAUCACCCAUGUCUCUGUUGUUUCGUG	27.6 nM	27.1 nM		
UACAUGAGGAUCACCCAUGUUUUGUCGUGUAUGGUAUUUAUCUAGGAUAUCAAUAUAUUUAUUUAUGAGAAGGAGAAUAUUAAU			38 nM	33.6 nM
AGUUAAUAUCGAGGAUAUCUCAUGGAUACAUGAGGAUCACCCAUGUGAAUGGGAGAAGGCGAUAUUAACAGCAUGUUACAUGCA	32 nM	7.05 nM		
AAACACGGACAUGAGGAUCACCCAUGUGGCGAAAGCCUUGGGAGAAGGUAUUAUGCAAAGCAUUAUAAGGAUAUUCAUACCGUG	821 nM	187 nM		
AUCGUUAACGAAGGAUAUGGUUACAUGAGGAUCACCCAUGUAUUUUUUGUGAUCUUGUUUAAGUUCCAGAAGGUCGUUAACGUA			551 nM	710 nM
AAUUAGGUCACAGGAUAUACAUCAUCCAUAGAUGUAGAAGGGUGUCAAAGUAAUAUCUGACAUGAGGAUCACCCAUGUUUCCAC	23.3 nM	9.28 nM		
GGUGGAAGCACAGGAUAUGUUGAUUUUAUGGUGUUACAUGAGGAUCACCCAUGUCCGCGAUUCUAACAGAAGGGUGCAUGGAUG	543 nM	59.9 nM		
UUGGACGUCGUAGGAUAUGUAGGAUAUUCCUACAUGAGGAUCACCCAUGUUGACAUGGAAGAAGGACAGAAGGACGACGUCCAU	173 nM	4.59 nM		
CAGCAAAGGUAGAAGGCAGUACUGAUACAGUACUGAGGAUAUACAUGAGGAUCACCCAUGUAAAAAAGCUGGAAAUAAAUAAAA			7.39 nM	10 nM
UUACUCAUGUAAGGAUAUGCAGCCGAUACGGCUGCAGAAGGUACUAAAAUACAUGAGGAUCACCCAUGUCUUUUUAAUUUAGAC	140 nM	73.7 nM		
UACAUGAGGAUCACCCAUGUUUUGUCGUGUAUGGUAUUUAUCUAGGAUAUCAAUUUACUUAUUUAUGAGAAGGAGAAUAUUAAU			32.4 nM	31.3 nM
GGUUGUCAUCGUCAUCCUUUCUGUACAUGAGGAUCACCCAUGUAGGAUAUGCUGCUCUCGGUGUGGCAGAAGGGCGUGUGUCUU			34.2 nM	37.6 nM
UCAGCGGUGCAAGGAUAUAACACAAUUGUCCUUAGUCGAGACGAGUGACAUGAGGAUCACCCAUGUUAGAAGGUGUCCUGCUGG			72 nM	326 nM
GCCUUGUCAGGAUAUCCGCGCGGGUGGCGCAUGCACUGCGUGGAGAAGGGACAUGAGGAUCACCCAUGUGCGUA			89.2 nM	317 nM
CCCUGUGGAGGAUAUUGCAAAGGUGACAUGAGGAUCACCCAUGUUGGACGUUAAGCACUGCAAGAAGGCCGGUUGA			50 nM	24.5 nM
UCCUACAUGGGAGGAUAUGGGAUGAUAACAUGAGGAUCACCCAUGUUAAAGAUGCCGAGAGGCAACUAGAAGGCCCAUGUAGGU	434 nM	70.3 nM		
CGUUGUAACGCAGGAUAUCCAAAGCUUUUUGCAGGAGAAGGGUGUUACAUGAGGAUCACCCAUGUGAAGGCCCGCAUUCCUCAU			5.57 nM	6.41 nM
AGACGCAUGCAGAAGGACGACAUGAGGAUCACCCAUGUGGUCGGUAGGGUCGUAGGAUAUGCAAGGCGUUGCGAGCCAACUGUG			118 nM	26.9 nM
ACAUACAUUCGAGGAUAUCGGUGAUUAAUUUUACGAGAAGGCGAUUUAAGAUAUAAUAUUUUAGACAUGAGGAUCACCCAUGUA	25.3 nM	23.1 nM		
GACAAGUGAGGAUAUCUGAUGUCUAACUUCGGUUAGACAUCAGAGAAGGCACAUGAGGAUCACCCAUGUCUGUC			30.7 nM	20.8 nM
AGGUAAGAGUUAAUUGUGACGGUGAGAAGGCAAUAGGUUGUGAUUAACAUGAGGAUCACCCAUGUUGAGGAUAUCACCACCUAC			14.3 nM	80.8 nM
AAAAAAAAAAGACAGGAUAUCCAAAAAAAAACAUGAGGAUCACCCAUGUAAAAAAAAAAAAAGUGGGAGAAGGGUCAAAAAAAAAA	57.7 nM	23.2 nM		
UGUCGGAGCAGAGGAUAUAUACAUGAGGAUCACCCAUGUAAAGAUCAAAGCUGGAAACAGCAAGUAUAGAAGGCUGCUCCGACA			120 nM	295 nM
AUUAAACAUGAGGAUCACCCAUGUCAACAAAGUCGAGGAUAUGGGCAAAUAAAAUAUGAACCAGAAGGCGAAUAAU	213 nM	38.2 nM		
AUCAGCUCGUCAGGAUAUACAUCACUGCUUCGGCAGUGUAUUAAGGUCACAUGAGGAUCACCCAUGUAGAAGGGACGAGCUGAU			21.2 nM	142 nM
UCUGGUCAAGGAUAUGCGUAAUGUGUUACGGCACGAGGUCUACAUGAGGAUCACCCAUGUAGAAGGUGAUCAGA			18 nM	17.9 nM
AGGAUUAAAGGGAAUAACAUGAGGAUCACCCAUGUAUGGGAGAGAAGGCAUAUCGGAGGACGAUAUGAGGAUAUUUAAAAUUUA	121 nM	38.3 nM		
UGUUCAUCAUCAGGAUAUUAACGUGGGCUACUUUAAGAAGGGAUAGUGGGAGAGGAUGUGAAACAUGAGGAUCACCCAUGUUGU	13.4 nM	10.3 nM		

Sequence	apparent Kd [1]	apparent Kd [2]	apparent Kd [3]	apparent Kd [4]
UGUCGGAGCAGAGGAUAUAUACAUGAGGAUCACCCAUGUAAAUGAAUGAGCUGGAAACAGCAUGUAUAGAAGGCUGCUCCGACA			118 nM	298 nM
AAACCGUGUGGAGGAUAUGCAGUUGAGGUGAGGUGGCAACUCUAUACGACAGCAGAAGGCCACAUGAGGAUCACCCAUGUAGGU			251 nM	73.6 nM
CUUGUGUUAGGAUAUGCGUUUCCGGUGCGUCACUGGAUCUGGCAGAAGGGACAUGAGGAUCACCCAUGUUUGGC			38.7 nM	31 nM
UGAUACUAAGAGAAGGUUCAAACUACAUAUUGCAUACAUGAGGAUCACCCAUGUUGGUGAAUAAGAAAGGAUAUUUUACUAUAU			48.2 nM	38.2 nM
UAUAAUCGAGGAUAUACAUGAGGAUCACCCAUGUGUUGCCGCGUGACAUGAUCGUCAGGUAGAAGGCGAUUAUA			189 nM	39.7 nM
AAUAACAGAGGAUAUACUAUUUUAUGUGUUUAUUGUUUUGAACAUGAGGAUCACCCAUGUAGAAGGCUGAAUAA			24.6 nM	26.1 nM
GGAUAGGACAGAGGAUAUACGUGCAAGAGAUACUAGCAAAAUUUCCUCACAUGAGGAUCACCCAUGUAGAAGGCUGUCCUAUCG			57.4 nM	331 nM
CAAUUGGCACAGAAGGGUGACAUGAGGAUCACCCAUGUAGCGUGGUACUCAGGAGGAACCACGCCACAGGAUAUGUGCCGGCAC	44.5 nM	123 nM		
CCGUCCCGGCUGCAGCUCGGUAACAUGAGGAUCACCCAUGUCAAGGAUAUAACCAUACUCGAUCGUUAGAAGGUGACAGGGUCC			175 nM	107 nM
UGGCGUUGAGGAUAUACAUUGAAUAAGAUUCAUGUAAAACUACAUGAGGAUCACCCAUGUAGAAGGCAAUGCCU			16.9 nM	27.7 nM
CAGUACUGAGGAUAUACAUGAGGAUCACCCAUGUGUUCCAGCUAGGAAACUAGCUAAAGUAGAAGGCAGUACUG			21.9 nM	424 nM
GGAUAGGACAGAGGAUAUACGUGCUAGAGUUACUAGCAAAAUUUCCUCACAUGAGGAUCACCCAUGUAGAAGGCUGUCCUAUCG			15.6 nM	470 nM
AAAACAUGAGGAUCACCCAUGUAAAGUUCAAACAAUAUGAGUGAGGAUAUACUGAGUUAGUUAUGGUAGAAGGCACUGGGUACA	35 nM	28.7 nM		
CCCGCUGGAGGAUAUGCACUACGUGUGUUUUCUUUUGAGGCACAUGAGGAUCACCCAUGUAGAAGGCCACGCGG			97.6 nM	430 nM
AAGGAUAGAGGAUAUACAUAGAUACAGAUUCAUGUAAUCCUACAUGAGGAUCACCCAUGUAGAAGGCUAUCCUA			15.8 nM	58.3 nM
UGAAAUCAUGUAGGAUAUGCAUGGCGAAGCUACGCAGAAGGACAUGAGGAUCACCCAUGUUCUGGCUACCGAGUUCGGUGGCAA			22.1 nM	105 nM
GGGCCGCUACGCCGGCUCCACGCACAGGAUAUGCAGUUACAUGAGGAUCACCCAUGUGGCCAUGUGCAGAAGGGUGGUUCGCGA	85.3 nM	28.6 nM		
GCAAUCGAGGGAGGAUAUUGUGAGAUGGUGACAUGAGGAUCACCCAUGUGACGAGAAGGCCCAGUGCGCCCGCUUAACUGCUGA			37.4 nM	210 nM
ACAAGAUCAGGAUAUACAUGAGGAUCACCCAUGUAUAUAAAAAAAGGGCCUUCUACAUGUAGAAGGGAUCUUGU			13.8 nM	13.7 nM
UGGUACAUGGGAGGAUAUGGGUUGUUAACAUGAGGAUCACCCAUGUUAUGCCGAAAGGCAAAGAACUAGAAGGCCCAUGUACCU	21.9 nM	16.4 nM		
AUCCGGGCCCAGAAGGUGCCAGCGAGAGCUGCACAUGAGGAUCACCCAUGUUGUCGGUGACGACGCAAGGAUAUGGGCCCGGAU	24.4 nM	6.89 nM		
ACUAGUUGGUAAGGAUAUCCUACACUGUUCUGACCCGUGCAAGCUACAUGAGGAUCACCCAUGUGGGAGAAGGUGCGUCAACGC			15.3 nM	15.9 nM
GGGUACAUCGGAGGAUAUCAUGUAAAUACAUGAGGAUCACCCAUGUCGAUGGAGACAUCGGAGAUUGAGAAGGCCGAAGUACCG	214 nM	8.99 nM		
GGCGUGUUAGGAUAUCGCGGCGGCGGCGUUUGUUGUUGUUGUGAGAAGGAACAUGAGGAUCACCCAUGUAUGCC			34.8 nM	55 nM
UAAAUGUGAGGAUAUCAGGUGUGCUAGCGUACUGGUACAUCUGAGAAGGCACAUGAGGAUCACCCAUGUUCCUU			16.8 nM	61.3 nM
AAGAUGUUAGGAUAUGCUGCUCGUCACAAAAGUGAUGAGUAGCAGAAGGAACAUGAGGAUCACCCAUGUAAAGA			31 nM	55.3 nM
GUAAGUACGAGAGGAUAUUGACAUGAGGAUCACCCAUGUAUUUGGGAGUGUUCACUGAAUUCUUACGAGAAGGCUUGUACAUAC			221 nM	220 nM
